HUVEC prolif 384 – inhibitors of human endothelial cell proliferation | HUVEC proliferation, CellTiter-Glo luminescence, 72 h; hits give low values | viability, % at 10 µM (by protocol) | actives 1.1% (n = 86,000);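 active = viability at or below 30%; inactive = viability above 30%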
Lung fibro prol – blocks proliferation of human lung fibroblasts. actives 1.1% (n = 85,000). viability, % at 10 µM. LL 47 human lung fibroblast viability, ATP luminescence; hits give low values. AID 719;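 active = viability at or below 50% in the single dose screen; inactive = viability above 50%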;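 also: compound exposure lasted 72 h before the ATP readout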
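Test system: LL 47 human lung fibroblasts; Quantity: 1,150 cells/well; Buffer or medium: IMEM plus 15% FBS; Dosing: tenfold compound dosing solution, DMSO at 0.1%; Timing: overnight cell rest, 72 h compound treatment at 37 °C; Detection: ATP-based CellTiter-Glo luminescent readout; Read-out basis: viability percentage against median untreated-cell control; Controls: cell-only wells, no compound.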
Ecoli WT expand – blocks growth of wild type E. coli BW25113; growth inhibition, % at 100 µM; OD600 absorbance; AID 710; actives 0.15% (n = 98,000);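 active = growth inhibition above about 50% at one test dose, limit read from the data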;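 also: growth measured after 20 h incubation at 37 °C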
H69AR inhibit – blocks growth of human H69AR lung tumor cells; H69AR lung tumor viability, ATP luminescence, 72 h; hits give low values; viability, % at 10 µM; actives 6% (n = 85,000); AID 598;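 active = viability at or below 40%; inactive = viability above 40%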;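 also: multidrug resistant small cell line overexpressing MRP-1 efflux transporter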
Ecoli tolC – blocks growth of E. coli BW25113 tolC mutant | OD615 | AID 573 | growth inhibition, % at 10 µM (by protocol) | actives 2.2% (n = 65,000);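 active = growth inhibition at or above a cutoff equal to the mean over every tested compound plus 3 SD, cut at about 60% in these data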;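 also: growth measured after 20 h incubation at 37 °C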
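Test system: tolC-deleted E. coli BW25113; medium: LB with kanamycin 50 µg/mL; compound: single-point testing at 10 µM; incubation: 20 h compound exposure of bacteria at 37 °C; signal: OD at 615 nm; evaluation: growth inhibition in percent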
Jurkat tox 60K – cytotoxicity toward Jurkat cells. Jurkat E6.1 viability, ATP luminescence, 48 h. inhibition, % at 4 µM. actives 1.2% (n = 56,000);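 active = inhibition above the mean inhibition of all tested compounds plus 3 SD, cut at about 28% in these data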
Hits are given with their value; . = inactive; / = not tested or not shown. Most compounds without a hit are left out; they make up all but 6.4% or so of the library.

SMILES | HUVEC prolif 384 | Lung fibro prol | Ecoli WT expand | H69AR inhibit | Ecoli tolC | Jurkat tox 60K
COc1ccc(OC)c(NC(=O)CCN2CCCC(C)C2)c1 (centres undefined) | . | . | . | . | . | .
Cc1noc(C)c1CSc1nc2ccccc2c(=O)n1-c1ccc(F)cc1F | . | . | . | 23.2 | . | 91.7
CCn1c(SCC(=O)Nc2ccc3c(c2)OCCO3)nnc1-c1ccccn1 | . | . | . | . | . | .
C=CCCC(=O)Nc1nc(C)c(-c2csc(Nc3cccc(OC)c3)n2)s1 | / | / | . | / | / | /
CCn1c(SCc2ccccc2)nnc1-c1ccc(S(=O)(=O)N2CCCCC2)cc1 | . | . | . | 26.1 | . | .
Cc1cc(C)n2c(SCc3ccc(C#N)cc3)nnc2n1 | . | . | . | . | . | .
Cc1ccc(N=C2NC(=O)C(CC(=O)O)S2)cc1 (centres undefined) | / | / | . | / | / | /
CCCc1cc(C(=O)Nc2cc(Br)ccc2O)no1 | . | . | . | . | . | 46.3
CC1CCN(C(=O)c2cc3nc(-c4ccccc4)cc(-c4ccccc4)n3n2)CC1 | . | . | . | . | / | /
COc1cc(C)c(C(C)C)cc1S(=O)(=O)n1cnc(C)c1 | . | . | . | 34 | . | 85
CC(=O)n1nc(-c2ccc(Cl)cc2)nc1NCc1ccco1 | . | . | . | 33 | / | /
CN1/C(=C\C(=O)COc2ccc3c(c2)OCO3)C(C)(C)c2ccccc21 | . | . | . | . | 89 | .
CC1(C)CC(=O)C2=C(C1)c1c(ccc3ccccc13)NC2c1ccc(Br)o1 (centres undefined) | . | . | . | 33 | / | /
COc1cc(C2Nc3ccc4ncccc4c3C3=C2C(=O)CCC3)ccc1O (centres undefined) | . | . | . | 28.5 | . | 80.9
Cc1ccc(O)c(C(=O)CC(=O)c2cccc(F)c2)c1 | 15 | . | . | 13 | 100 | .
CC(C)(C)NC(=O)CSc1nc(O)cc(=O)n1-c1ccccc1 | . | . | . | . | / | /
CC1CC(C)CN(CCCNC(=O)Cn2ncc3c(=O)oc4ccccc4c32)C1 (centres undefined) | . | . | . | . | . | .
CC(C)Oc1ccc(/C=N/NC(=O)C(CSCc2ccccc2)NC(=O)c2ccc([N+](=O)[O-])cc2)cc1 (centres undefined) | . | . | / | 28.4 | / | /
CC1CCCC(C)N1C(=O)CN1C(=O)C(C)(C)Oc2ccc(C(=O)NC3CCCCC3)cc21 (centres undefined) | . | . | . | . | 84 | .
O=C(Nc1cccc(Cl)c1)N(CCN1CCOCC1)Cc1ccccc1F | . | . | . | . | / | /
N=c1c2c(n(Cc3ccc(Cl)c(Cl)c3)c3c1CCC3)CCCC2 | . | . | . | . | 100.0 | .
CCCCNC(=S)N/N=C1\C(=O)c2cccc3cccc1c23 | / | / | . | / | / | /
CCN(CC)c1ccc(Nc2nc(N3CCOCC3)c3ccccc3n2)cc1 | . | . | . | 32 | / | /
CN(c1ccccc1)S(=O)(=O)c1ccc(NC(=S)Nc2ccccc2)cc1 | / | / | . | / | / | /
O=C(COC(=O)c1cc2ccccc2o1)c1ccccc1 | . | . | . | . | . | .
SMILES | HUVEC prolif 384 | Lung fibro prol | Ecoli WT expand | H69AR inhibit | Ecoli tolC | Jurkat tox 60K
CCOc1ccccc1C(=O)N1CCN(c2cccc(Cl)c2)CC1 | . | . | . | 31 | . | 98
CC(=O)c1cnc2c(-c3ccccc3)c(C)nn2c1C | . | . | / | . | / | /
CCOC(=O)c1[nH]c(COC(=O)c2ccccc2NC(=O)c2ccco2)c(C(=O)OCC)c1C | . | . | . | 8.5 | . | /
O=c1cc(-c2ccc(F)cc2)oc2ccccc12 | . | . | / | . | / | /
Cc1cccc(OCC(O)Cn2c(=N)n(CCN3CCCCC3)c3ccccc32)c1 (centres undefined) | . | . | . | 5.5 | . | .
COc1ccc2c(c1OC)C(=O)OC2CC(=O)c1ccc(O)c(O)c1 (centres undefined) | . | . | . | . | / | /
CCC1=Nc2cc(C(=O)NCCCOC)ccc2Sc2ccccc21 | . | . | . | 32.4 | / | /
O=C(CSc1nc2ccc(Cl)cc2[nH]1)NCc1ccco1 | . | . | . | . | . | .
O=c1cnn(-c2ccccc2)c(-c2ccccc2)c1 | . | . | . | 25 | . | /
C=CCn1c(SCc2c(C)noc2C)nc2cc(C(=O)O)ccc2c1=O | . | . | . | . | . | 69
Cc1ccccc1Cn1nnc2c1C(=O)c1ccccc1C2=O | 2.1 | 32.0 | / | 12.2 | / | /

High-throughput results: PubChem BioAssay, several laboratories
